In the M2OR odorant receptor database:

How the values were obtained:
Settings in all cases: stereoisomer not certain
OR8H1 (Homo sapiens) = OR8H1 (Homo sapiens) (UniProt Q8NGG4)
Procedure, shortened: (§1)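 Assay methods differ from source to source, frequently being transient luciferase assays in mammalian cell lines. For each receptor–molecule pair, the label responsive (active) applies when the original authors judged the measured signal statistically different from baseline, and non-responsive (inactive) applies otherwise.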

OR8H2 (Homo sapiens) = OR8H2 (Homo sapiens) (UniProt Q8N162)
Sequence of OR8H2 (Homo sapiens) (Q8N162 whole entry): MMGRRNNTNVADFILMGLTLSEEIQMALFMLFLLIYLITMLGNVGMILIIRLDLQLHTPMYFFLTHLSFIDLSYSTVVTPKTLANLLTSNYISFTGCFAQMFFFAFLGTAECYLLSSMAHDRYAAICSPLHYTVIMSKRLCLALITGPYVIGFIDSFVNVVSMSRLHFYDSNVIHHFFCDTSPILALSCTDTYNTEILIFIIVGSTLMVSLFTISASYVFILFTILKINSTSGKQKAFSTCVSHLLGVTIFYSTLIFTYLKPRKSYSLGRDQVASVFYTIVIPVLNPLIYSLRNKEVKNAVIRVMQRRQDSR
Procedure, shortened: as §1

OR8H3 (Homo sapiens) = OR8H3 (Homo sapiens) (UniProt Q8N146)
Sequence of OR8H3 (Homo sapiens) (Q8N146 whole entry): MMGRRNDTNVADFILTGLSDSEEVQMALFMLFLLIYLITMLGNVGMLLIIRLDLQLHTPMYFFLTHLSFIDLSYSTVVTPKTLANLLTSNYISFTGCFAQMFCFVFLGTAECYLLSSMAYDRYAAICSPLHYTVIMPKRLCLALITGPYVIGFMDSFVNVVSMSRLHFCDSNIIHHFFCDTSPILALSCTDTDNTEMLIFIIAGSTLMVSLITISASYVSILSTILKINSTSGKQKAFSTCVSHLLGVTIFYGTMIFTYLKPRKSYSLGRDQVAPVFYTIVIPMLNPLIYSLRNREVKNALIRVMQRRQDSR
Procedure, shortened: as §1

OR8I2 (Homo sapiens) = OR8I2 (Homo sapiens) (UniProt Q8N0Y5)
Sequence of OR8I2 (Homo sapiens) (Q8N0Y5 whole entry): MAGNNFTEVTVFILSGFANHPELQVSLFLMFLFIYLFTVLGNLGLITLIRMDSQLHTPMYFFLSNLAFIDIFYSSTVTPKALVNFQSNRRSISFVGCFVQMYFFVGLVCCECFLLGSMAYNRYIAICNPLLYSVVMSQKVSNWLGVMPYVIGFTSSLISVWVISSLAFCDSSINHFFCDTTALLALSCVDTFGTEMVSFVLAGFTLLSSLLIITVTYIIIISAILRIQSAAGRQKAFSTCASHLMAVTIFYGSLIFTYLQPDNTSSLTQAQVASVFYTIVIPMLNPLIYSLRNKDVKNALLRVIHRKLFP
Procedure, shortened: as §1

OR8J1 (Homo sapiens) = OR8J1 (Homo sapiens) (UniProt Q8NGP2)
Sequence of OR8J1 (Homo sapiens) (Q8NGP2 whole entry): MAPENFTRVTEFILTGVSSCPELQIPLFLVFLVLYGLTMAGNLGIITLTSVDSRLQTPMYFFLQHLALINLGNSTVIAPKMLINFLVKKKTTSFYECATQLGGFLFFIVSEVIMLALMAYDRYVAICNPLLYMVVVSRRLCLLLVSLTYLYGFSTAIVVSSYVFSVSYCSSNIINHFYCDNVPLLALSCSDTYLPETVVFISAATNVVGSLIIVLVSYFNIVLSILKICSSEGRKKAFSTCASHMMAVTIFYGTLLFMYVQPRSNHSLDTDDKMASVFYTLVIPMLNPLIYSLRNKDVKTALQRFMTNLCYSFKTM
Procedure, shortened: as §1

OR8J2 (Homo sapiens) = OR8J2 (Homo sapiens) (UniProt Q8NGG1)
Sequence of OR8J2 (Homo sapiens) (Q8NGG1 whole entry): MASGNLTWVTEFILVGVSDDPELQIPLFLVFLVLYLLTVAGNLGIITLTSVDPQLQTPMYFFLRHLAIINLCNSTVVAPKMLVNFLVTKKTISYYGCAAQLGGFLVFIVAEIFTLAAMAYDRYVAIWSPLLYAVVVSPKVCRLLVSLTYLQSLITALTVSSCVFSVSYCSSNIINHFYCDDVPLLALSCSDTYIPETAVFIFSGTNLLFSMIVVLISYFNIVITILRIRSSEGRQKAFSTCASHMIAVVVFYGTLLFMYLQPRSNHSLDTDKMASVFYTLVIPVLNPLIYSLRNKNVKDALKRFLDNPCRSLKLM
Procedure, shortened: as §1

OR8J3 (Homo sapiens) = OR8J3 (Homo sapiens) (UniProt Q8NGG0)
Sequence of OR8J3 (Homo sapiens) (Q8NGG0 whole entry): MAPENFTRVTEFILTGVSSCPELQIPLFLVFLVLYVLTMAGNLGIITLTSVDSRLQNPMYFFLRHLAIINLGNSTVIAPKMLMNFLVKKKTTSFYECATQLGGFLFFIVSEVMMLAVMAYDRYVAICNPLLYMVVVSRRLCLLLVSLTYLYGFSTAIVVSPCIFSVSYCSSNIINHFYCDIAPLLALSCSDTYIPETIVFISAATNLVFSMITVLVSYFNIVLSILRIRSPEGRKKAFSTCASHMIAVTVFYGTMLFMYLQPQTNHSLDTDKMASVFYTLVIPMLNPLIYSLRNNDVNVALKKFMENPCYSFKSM
Procedure, shortened: as §1

OR8K1 (Homo sapiens) = OR8K1 (Homo sapiens) (UniProt Q8NGG5)
Sequence of OR8K1 (Homo sapiens) (Q8NGG5 whole entry): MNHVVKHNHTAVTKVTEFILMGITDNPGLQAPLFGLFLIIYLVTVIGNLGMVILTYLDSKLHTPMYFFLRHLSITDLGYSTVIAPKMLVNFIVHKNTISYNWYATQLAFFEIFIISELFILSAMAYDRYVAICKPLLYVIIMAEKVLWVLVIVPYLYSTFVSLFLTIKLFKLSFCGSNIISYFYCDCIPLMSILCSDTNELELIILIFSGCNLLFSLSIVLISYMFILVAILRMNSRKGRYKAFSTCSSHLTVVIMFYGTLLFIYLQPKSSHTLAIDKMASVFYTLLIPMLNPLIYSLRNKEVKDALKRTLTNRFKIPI
Procedure, shortened: as §1

OR8K3 (Homo sapiens) = OR8K3 (Homo sapiens) (UniProt Q8NH51)
Sequence of OR8K3 (Homo sapiens) (Q8NH51 whole entry): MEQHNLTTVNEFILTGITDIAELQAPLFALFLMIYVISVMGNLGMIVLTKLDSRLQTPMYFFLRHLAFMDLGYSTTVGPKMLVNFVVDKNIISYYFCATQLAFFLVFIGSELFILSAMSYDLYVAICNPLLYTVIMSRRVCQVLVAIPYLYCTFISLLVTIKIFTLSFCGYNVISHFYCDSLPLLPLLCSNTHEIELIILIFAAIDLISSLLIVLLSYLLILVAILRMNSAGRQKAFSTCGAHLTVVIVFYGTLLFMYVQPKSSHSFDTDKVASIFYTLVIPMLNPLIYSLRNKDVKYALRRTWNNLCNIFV
Procedure, shortened: as §1

OR8K5 (Homo sapiens) = OR8K5 (Homo sapiens) (UniProt Q8NH50)
Sequence of OR8K5 (Homo sapiens) (Q8NH50 whole entry): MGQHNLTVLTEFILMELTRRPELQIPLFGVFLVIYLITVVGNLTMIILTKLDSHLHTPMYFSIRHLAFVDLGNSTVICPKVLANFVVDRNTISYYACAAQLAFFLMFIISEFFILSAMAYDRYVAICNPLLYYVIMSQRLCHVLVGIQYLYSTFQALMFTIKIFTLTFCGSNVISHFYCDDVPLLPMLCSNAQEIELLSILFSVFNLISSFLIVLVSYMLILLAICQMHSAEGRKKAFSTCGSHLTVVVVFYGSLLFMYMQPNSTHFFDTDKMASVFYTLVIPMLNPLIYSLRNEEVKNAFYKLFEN
Procedure, shortened: as §1

OR8S1 (Homo sapiens) = OR8S1 (Homo sapiens) (UniProt Q8NH09)
Sequence of OR8S1 (Homo sapiens) (Q8NH09 whole entry): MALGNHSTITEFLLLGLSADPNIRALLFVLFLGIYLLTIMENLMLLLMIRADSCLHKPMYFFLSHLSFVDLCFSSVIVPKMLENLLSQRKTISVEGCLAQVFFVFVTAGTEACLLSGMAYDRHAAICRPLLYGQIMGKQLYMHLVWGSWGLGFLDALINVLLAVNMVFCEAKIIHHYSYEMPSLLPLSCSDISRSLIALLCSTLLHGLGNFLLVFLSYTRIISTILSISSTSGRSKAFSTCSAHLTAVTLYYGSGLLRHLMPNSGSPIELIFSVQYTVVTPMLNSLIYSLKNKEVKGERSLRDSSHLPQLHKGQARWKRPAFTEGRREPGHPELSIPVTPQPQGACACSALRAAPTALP
Procedure, shortened: as §1

OR8U1 (Homo sapiens) = OR8U1 (Homo sapiens) (UniProt Q8NH10)
Sequence of OR8U1 (Homo sapiens) (Q8NH10 whole entry): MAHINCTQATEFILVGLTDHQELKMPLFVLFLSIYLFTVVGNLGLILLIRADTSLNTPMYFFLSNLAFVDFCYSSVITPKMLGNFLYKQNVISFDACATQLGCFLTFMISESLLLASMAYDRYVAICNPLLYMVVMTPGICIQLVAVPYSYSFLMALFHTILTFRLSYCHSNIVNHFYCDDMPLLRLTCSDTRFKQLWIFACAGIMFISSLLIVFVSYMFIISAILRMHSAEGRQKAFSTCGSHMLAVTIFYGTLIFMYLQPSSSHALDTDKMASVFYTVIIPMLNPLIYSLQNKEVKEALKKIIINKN
Procedure, shortened: as §1

OR8U3 (Homo sapiens) = OR8U3 (Homo sapiens) (UniProt Q8NH85)
Sequence of OR8U3 (Homo sapiens) (Q8NH85 whole entry): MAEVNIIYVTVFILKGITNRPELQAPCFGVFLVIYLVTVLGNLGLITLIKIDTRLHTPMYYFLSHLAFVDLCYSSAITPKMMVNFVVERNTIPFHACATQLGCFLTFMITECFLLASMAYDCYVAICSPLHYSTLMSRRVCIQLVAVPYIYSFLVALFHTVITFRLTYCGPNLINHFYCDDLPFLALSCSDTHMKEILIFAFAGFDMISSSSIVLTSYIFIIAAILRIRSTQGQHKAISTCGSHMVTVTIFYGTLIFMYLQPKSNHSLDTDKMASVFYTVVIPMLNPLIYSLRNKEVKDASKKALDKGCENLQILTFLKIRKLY
Procedure, shortened: as §1

OR8U8 (Homo sapiens) = OR8U8 (Homo sapiens) (UniProt P0C7N1)
Sequence of OR8U8 (Homo sapiens) (P0C7N1 whole entry): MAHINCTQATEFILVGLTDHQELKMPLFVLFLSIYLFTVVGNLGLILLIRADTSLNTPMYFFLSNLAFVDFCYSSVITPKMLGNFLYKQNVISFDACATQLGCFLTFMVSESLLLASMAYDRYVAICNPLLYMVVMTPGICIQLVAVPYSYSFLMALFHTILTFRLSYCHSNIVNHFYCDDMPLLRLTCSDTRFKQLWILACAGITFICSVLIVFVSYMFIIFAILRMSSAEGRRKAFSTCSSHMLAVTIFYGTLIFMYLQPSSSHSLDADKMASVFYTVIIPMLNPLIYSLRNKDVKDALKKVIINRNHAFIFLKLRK
Procedure, shortened: as §1

OR8H2 H120Y Y169C V284M = test system: OR8H2 H120Y Y169C V284M
Procedure, shortened: as §1

OR8H3 = test system: OR8H3
Sequence of OR8H3 (as listed by the source): as the sequence (Q8N146 whole entry) above, with P137S counted along it
Procedure, shortened: as §1

OR8J1 = test system: OR8J1
Sequence of OR8J1 (as listed by the source): as the sequence (Q8NGP2 whole entry) above, with Y120C counted along it
Procedure, shortened: as §1

OR8J3 E4V = test system: OR8J3 E4V
Sequence of OR8J3 E4V (as listed by the source): as the sequence (Q8NGG0 whole entry) above, with E4V counted along it
Procedure, shortened: as §1

OR8U8 [1] = test system: OR8U8
Procedure, shortened: as §1
Target sequence in this assay (as listed by the source): as the sequence (P0C7N1 whole entry) above, with V109I, S112C counted along it

OR8U8 [2] = test system: OR8U8; remark: listed apart in the source
Procedure, shortened: as §1
Target sequence in this assay (as listed by the source): as the sequence (P0C7N1 whole entry) above, with H20R, V109I, R165C counted along it

Measured: odorant receptor agonist call

Sequence of OR8H1 (Homo sapiens) (Q8NGG4 whole entry): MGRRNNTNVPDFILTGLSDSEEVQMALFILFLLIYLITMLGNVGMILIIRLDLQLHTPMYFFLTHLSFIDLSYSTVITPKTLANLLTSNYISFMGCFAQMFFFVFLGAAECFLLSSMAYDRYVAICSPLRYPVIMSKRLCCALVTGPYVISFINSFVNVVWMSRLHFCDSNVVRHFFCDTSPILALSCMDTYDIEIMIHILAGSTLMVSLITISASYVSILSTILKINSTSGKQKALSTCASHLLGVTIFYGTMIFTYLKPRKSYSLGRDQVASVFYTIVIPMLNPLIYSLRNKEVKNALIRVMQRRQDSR

Cc1c([N+](=O)[O-])c(C)c([N+](=O)[O-])c(C(C)(C)C)c1[N+](=O)[O-]
inactive: OR8H1 (Homo sapiens) | OR8H2 (Homo sapiens) | OR8H3 (Homo sapiens) | OR8I2 (Homo sapiens) | OR8J1 (Homo sapiens) | OR8J2 (Homo sapiens) | OR8J3 (Homo sapiens) | OR8K1 (Homo sapiens) | OR8K3 (Homo sapiens) | OR8K5 (Homo sapiens) | OR8S1 (Homo sapiens) | OR8U1 (Homo sapiens) | OR8U3 (Homo sapiens) | OR8U8 (Homo sapiens)

C=CCOC(=O)Cc1ccccc1
inactive: OR8H1 (Homo sapiens) | OR8H2 (Homo sapiens) | OR8H2 H120Y Y169C V284M | OR8H3 (Homo sapiens) | OR8H3 | OR8I2 (Homo sapiens) | OR8J1 (Homo sapiens) | OR8J1 | OR8J3 (Homo sapiens) | OR8J3 E4V | OR8K1 (Homo sapiens) | OR8K3 (Homo sapiens) | OR8K5 (Homo sapiens) | OR8S1 (Homo sapiens) | OR8U1 (Homo sapiens) | OR8U3 (Homo sapiens) | OR8U8 [1] | OR8U8 [2]
